{
  "source": "ChEMBL document CHEMBL1123722",
  "about": "“Comparative antitumor studies on platinum(II) and platinum(IV) complexes containing 1,2-diaminocyclohexane” (J Med Chem, 1987)",
  "key": {"B16": {"test_system": "B16", "assay": "Antitumor activity against B16 tumor ascite cells implanted ip in BDF1 mice was determined at a dose of 1.6-2 mg/kg", "format": "functional, organism-based", "settings": "Mus musculus"}, "L1210": {"test_system": "L1210", "assay": "Antitumor activity against 10E6 L1210 ascites cells implanted ip in CDF1 mice was determined after a dose of 6-10 mg/kg", "format": "functional, organism-based", "settings": "Mus musculus", "method_in_brief": "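CDF1 mice implanted with 1 × 10⁶ L1210 ascites cells ip. Complexes were suspended in 0.9% NaCl with a drop of Tween 80 and given ip on day 1 after tumor inoculation. Groups were five treated mice and 10 leukemic controls. Mice were observed daily. Activity is % T/C: median survival time of treated ÷ untreated controls × 100.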"}},
  "data": [
    {"sequence": "CISPLATIN", "values": [
      {"measurement": "T/C", "setting": "B16", "value": 167, "unit": "%"},
      {"measurement": "T/C", "setting": "L1210", "value": 150, "unit": "%"}
    ]}
  ]
}
